≈ marks a conversion by molar mass, not a printed value.

A short description of the first series: Lipophilicity, logP of the compound. It counts as physicochemical. Conditions: octanol/water.
Usually logP stands for the decadic logarithm of the partition coefficient of the neutral form, usually between octanol and water. The molecule `Cn1cc(C(=O)N2CCC(C(N)=O)CC2)c2ccccc21` showed a logP of 0.4.

Take `O=C(Cn1ccccc1=O)Nc1cc2ccccc2[nH]1`: the logP is listed as 0.4.

Take `COC(=O)c1ccc2c(C(=O)N(C)C)cn(C)c2c1`: the logP is given as 1.4.

The same series, now with this note: octanol/water; read-out: logP.
Regarding `COC(=O)c1ccc2ccc(C(=O)N(C)C)c-2cc1`, the logP turned out to be 2.1.

As for `Cn1cc(C(=O)c2ccccc2)c2cc(C(=O)NCCO)ccc21`, the logP turned out to be 1.3.

As for `O=C(NCCc1cnc[nH]1)c1ccc2ccc(C(=O)c3ccccc3)c-2cc1`, the lipophilicity (logP) turned out to be 2.3.

As for `O=C(NCc1cccnc1)c1ccc2[nH]cc(C(=O)c3ccccc3)c2c1`, the logP came to 1.4.

In the case of `CN1CCN(C(=O)c2ccc3c(c2)c(C(=O)c2ccccc2)cn3C)CC1`, the logP came to 2.

`O=C(NCCc1c[nH]c2ccccc12)c1ccc2ccc(C(=O)c3ccccc3)c-2cc1`: the logP was 4.3.

For the molecule `Cn1cc(C(=O)c2ccccc2)c2cc(C(=O)NCCc3c[nH]c4ccccc34)ccc21`, the lipophilicity (logP) was found to be 3.5.

A further series can be described thus: Permeability of the compound at pH 7.4 by PAMPA assay. The format is ADME. The settings on record: read-out: permeability.
`COC(=O)c1ccc2ccc(C(=O)N(C)C)c-2cc1`: the Papp was 7.4 ×10⁻⁶ cm/s.

With `Cn1cc(C(=O)c2ccccc2)c2cc(C(=O)NCCO)ccc21`, the Papp is 0.5 ×10⁻⁶ cm/s.

Take `O=C(NCCc1cnc[nH]1)c1ccc2ccc(C(=O)c3ccccc3)c-2cc1`: the Papp was 0.3 ×10⁻⁶ cm/s.

Consider `O=C(NCc1cccnc1)c1ccc2[nH]cc(C(=O)c3ccccc3)c2c1`, for which the Papp was determined as 0.1 ×10⁻⁶ cm/s.

Turning to `CN1CCN(C(=O)c2ccc3c(c2)c(C(=O)c2ccccc2)cn3C)CC1`, the Papp was determined as 1.9 ×10⁻⁶ cm/s.

As to `Cn1cc(C(=O)N2CCC(C(N)=O)CC2)c2ccccc21`, the Papp stood at 0.2 ×10⁻⁶ cm/s.

With `O=C(NCCc1c[nH]c2ccccc12)c1ccc2ccc(C(=O)c3ccccc3)c-2cc1`, the Papp came to 0.03 ×10⁻⁶ cm/s.

For `Cn1cc(C(=O)c2ccccc2)c2cc(C(=O)NCCc3c[nH]c4ccccc34)ccc21`, the Papp was found to be 0.04 ×10⁻⁶ cm/s.

With `O=C(Cn1ccccc1=O)Nc1cc2ccccc2[nH]1`, the Papp was 0.1 ×10⁻⁶ cm/s.

Consider `COC(=O)c1ccc2c(C(=O)N(C)C)cn(C)c2c1`, for which the Papp worked out at 4.2 ×10⁻⁶ cm/s.

The nature of the next series: Aqueous solubility of the compound at pH 2.2 incubated for 24 hrs under shaking condition by LC-UV analysis. The format is physicochemical. The settings on record: aqueous medium. In short, it runs like this: (§1)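 The highest concentration tested was 250 μM, so results are capped at that level. Values are reported in µg/ml.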
Broadly, the solubility (thermodynamic) is the concentration in solution at equilibrium with solid. As to `COC(=O)c1ccc2ccc(C(=O)N(C)C)c-2cc1`, the solubility (thermodynamic) at 24 h is more than 64 µg/mL.

`Cn1cc(C(=O)c2ccccc2)c2cc(C(=O)NCCO)ccc21` came in with a solubility (thermodynamic) at 24 h of 53 µg/mL (≈ 164 µM).

For `O=C(NCCc1cnc[nH]1)c1ccc2ccc(C(=O)c3ccccc3)c-2cc1`, the solubility (thermodynamic) at 24 h was more than 77 µg/mL.

In turn, `O=C(NCc1cccnc1)c1ccc2[nH]cc(C(=O)c3ccccc3)c2c1` came in with a thermodynamic solubility at 24 h of more than 79 µg/mL.

Molecule `CN1CCN(C(=O)c2ccc3c(c2)c(C(=O)c2ccccc2)cn3C)CC1` displayed a thermodynamic solubility at 24 h of 78 µg/mL (≈ 216 µM).

In turn, `Cn1cc(C(=O)N2CCC(C(N)=O)CC2)c2ccccc21` had a thermodynamic solubility at 24 h of more than 71 µg/mL.

The molecule `O=C(NCCc1c[nH]c2ccccc12)c1ccc2ccc(C(=O)c3ccccc3)c-2cc1` displayed a solubility (thermodynamic) at 24 h of less than 1 µg/mL.

As to `Cn1cc(C(=O)c2ccccc2)c2cc(C(=O)NCCc3c[nH]c4ccccc34)ccc21`, the thermodynamic solubility at 24 h is less than 1 µg/mL.

For the molecule `O=C(Cn1ccccc1=O)Nc1cc2ccccc2[nH]1`, the solubility (thermodynamic) at 24 h is more than 60 µg/mL.

In the case of `COC(=O)c1ccc2c(C(=O)N(C)C)cn(C)c2c1`, the solubility (thermodynamic) at 24 h was found to be 50 µg/mL (≈ 192 µM).

A further series is described as follows: Aqueous solubility of the compound at pH 4.5 incubated for 24 hrs under shaking condition by LC-UV analysis. It counts as physicochemical. Conditions: aqueous medium. In short, it runs like this:
as §1
Molecule `COC(=O)c1ccc2ccc(C(=O)N(C)C)c-2cc1` showed a thermodynamic solubility at 24 h of 50 µg/mL (≈ 194 µM).

`Cn1cc(C(=O)c2ccccc2)c2cc(C(=O)NCCO)ccc21` displayed a solubility (thermodynamic) at 24 h of 66 µg/mL (≈ 205 µM).

Molecule `O=C(NCCc1cnc[nH]1)c1ccc2ccc(C(=O)c3ccccc3)c-2cc1` displayed a solubility (thermodynamic) at 24 h of 57 µg/mL (≈ 154 µM).

`O=C(NCc1cccnc1)c1ccc2[nH]cc(C(=O)c3ccccc3)c2c1`: the solubility (thermodynamic) at 24 h came out at 1 µg/mL (≈ 2.81 µM).

`CN1CCN(C(=O)c2ccc3c(c2)c(C(=O)c2ccccc2)cn3C)CC1` came in with a thermodynamic solubility at 24 h of 76 µg/mL (≈ 210 µM).

Take `Cn1cc(C(=O)N2CCC(C(N)=O)CC2)c2ccccc21`: the thermodynamic solubility at 24 h was determined as 44 µg/mL (≈ 154 µM).

Consider `O=C(NCCc1c[nH]c2ccccc12)c1ccc2ccc(C(=O)c3ccccc3)c-2cc1`, for which the thermodynamic solubility at 24 h was less than 1 µg/mL.

The molecule `Cn1cc(C(=O)c2ccccc2)c2cc(C(=O)NCCc3c[nH]c4ccccc34)ccc21` showed a solubility (thermodynamic) at 24 h of less than 1 µg/mL.

Molecule `O=C(Cn1ccccc1=O)Nc1cc2ccccc2[nH]1` came in with a solubility (thermodynamic) at 24 h of more than 67 µg/mL.

Regarding `COC(=O)c1ccc2c(C(=O)N(C)C)cn(C)c2c1`, the solubility (thermodynamic) at 24 h is more than 52 µg/mL.

A further series can be described thus: Aqueous solubility of the compound at pH 6.8 incubated for 24 hrs under shaking condition by LC-UV analysis. The format is physicochemical. Conditions: aqueous medium. In short, it runs like this: as §1
The molecule `COC(=O)c1ccc2ccc(C(=O)N(C)C)c-2cc1` registered a thermodynamic solubility at 24 h of more than 64 µg/mL.

`Cn1cc(C(=O)c2ccccc2)c2cc(C(=O)NCCO)ccc21` registered a thermodynamic solubility at 24 h of 45 µg/mL (≈ 140 µM).

`O=C(NCCc1cnc[nH]1)c1ccc2ccc(C(=O)c3ccccc3)c-2cc1` showed a thermodynamic solubility at 24 h of less than 1 µg/mL.

Regarding `O=C(NCc1cccnc1)c1ccc2[nH]cc(C(=O)c3ccccc3)c2c1`, the thermodynamic solubility at 24 h was less than 1 µg/mL.

As for `CN1CCN(C(=O)c2ccc3c(c2)c(C(=O)c2ccccc2)cn3C)CC1`, the thermodynamic solubility at 24 h stood at 68 µg/mL (≈ 188 µM).

On to `Cn1cc(C(=O)N2CCC(C(N)=O)CC2)c2ccccc21`, for which the thermodynamic solubility at 24 h is more than 64 µg/mL.

On to `O=C(NCCc1c[nH]c2ccccc12)c1ccc2ccc(C(=O)c3ccccc3)c-2cc1`, for which the thermodynamic solubility at 24 h is less than 1 µg/mL.

`Cn1cc(C(=O)c2ccccc2)c2cc(C(=O)NCCc3c[nH]c4ccccc34)ccc21`: the thermodynamic solubility at 24 h was less than 1 µg/mL.

On to `O=C(Cn1ccccc1=O)Nc1cc2ccccc2[nH]1`, for which the solubility (thermodynamic) at 24 h is more than 67 µg/mL.

Consider `COC(=O)c1ccc2c(C(=O)N(C)C)cn(C)c2c1`, for which the thermodynamic solubility at 24 h stood at 49 µg/mL (≈ 188 µM).

A short description of another series: Metabolic stability in human liver microsomes assessed as hepatic blood flow at 1 uM preincubated with compound followed by NADPH addition by LC-MS/MS analysis. The settings on record: read-out: QH. The format is ADME, Microsome.
With `Cn1cc(C(=O)c2ccccc2)c2cc(C(=O)NCCO)ccc21`, the hepatic extraction ratio at 1 µM is less than 0.23.

As for `O=C(NCCc1cnc[nH]1)c1ccc2ccc(C(=O)c3ccccc3)c-2cc1`, the hepatic extraction ratio at 1 µM amounted to 0.41.

With `O=C(NCc1cccnc1)c1ccc2[nH]cc(C(=O)c3ccccc3)c2c1`, the hepatic extraction ratio at 1 µM stood at 0.56.

Take `CN1CCN(C(=O)c2ccc3c(c2)c(C(=O)c2ccccc2)cn3C)CC1`: the hepatic extraction ratio at 1 µM was less than 0.23.

As for `Cn1cc(C(=O)N2CCC(C(N)=O)CC2)c2ccccc21`, the hepatic extraction ratio at 1 µM is less than 0.23.

For `O=C(NCCc1c[nH]c2ccccc12)c1ccc2ccc(C(=O)c3ccccc3)c-2cc1`, the hepatic extraction ratio at 1 µM was 0.69.

On to `Cn1cc(C(=O)c2ccccc2)c2cc(C(=O)NCCc3c[nH]c4ccccc34)ccc21`, for which the hepatic extraction ratio at 1 µM came out at 0.79.

Turning to `O=C(Cn1ccccc1=O)Nc1cc2ccccc2[nH]1`, the hepatic extraction ratio at 1 µM is less than 0.23.

Take `COC(=O)c1ccc2c(C(=O)N(C)C)cn(C)c2c1`: the hepatic extraction ratio at 1 µM was 0.82.

The next series can be described thus: Octanol-water partition coefficient, logD of the compound at pH 2 by HPLC analysis. The format is physicochemical.
Conditions: not given
One may read the logD as the decadic logarithm of the distribution of all forms, ionised or not, between an organic phase and buffer at a given pH. `Cn1cc(C(=O)N2CCC(C(N)=O)CC2)c2ccccc21` registered a logD of 1.1.

`O=C(Cn1ccccc1=O)Nc1cc2ccccc2[nH]1` showed a log distribution coefficient (logD) of 1.

The molecule `COC(=O)c1ccc2c(C(=O)N(C)C)cn(C)c2c1` showed a log distribution coefficient (logD) of 1.9.

The series is the same for the next values; noted with them: read-out: logD.
As to `COC(=O)c1ccc2ccc(C(=O)N(C)C)c-2cc1`, the logD was determined as 2.3.

In the case of `Cn1cc(C(=O)c2ccccc2)c2cc(C(=O)NCCO)ccc21`, the logD was determined as 1.6.

As for `O=C(NCCc1cnc[nH]1)c1ccc2ccc(C(=O)c3ccccc3)c-2cc1`, the logD turned out to be 1.3.

`O=C(NCc1cccnc1)c1ccc2[nH]cc(C(=O)c3ccccc3)c2c1`: the logD was 0.8.

Consider `CN1CCN(C(=O)c2ccc3c(c2)c(C(=O)c2ccccc2)cn3C)CC1`, for which the logD worked out at 0.7.

For `O=C(NCCc1c[nH]c2ccccc12)c1ccc2ccc(C(=O)c3ccccc3)c-2cc1`, the logD was 4.4.

Consider `Cn1cc(C(=O)c2ccccc2)c2cc(C(=O)NCCc3c[nH]c4ccccc34)ccc21`, for which the logD was determined as 3.6.

The nature of another series: Octanol-water partition coefficient, logD of the compound at pH 11 by HPLC analysis. The format is physicochemical.
Conditions: not given
With `O=C(Cn1ccccc1=O)Nc1cc2ccccc2[nH]1`, the logD is listed as 1.

`COC(=O)c1ccc2c(C(=O)N(C)C)cn(C)c2c1` had a logD of 1.9.

Still in this series, the particulars now being: read-out: logD.
For the molecule `COC(=O)c1ccc2ccc(C(=O)N(C)C)c-2cc1`, the logD amounted to 2.1.

For `Cn1cc(C(=O)c2ccccc2)c2cc(C(=O)NCCO)ccc21`, the logD is 1.6.

For the molecule `O=C(NCCc1cnc[nH]1)c1ccc2ccc(C(=O)c3ccccc3)c-2cc1`, the logD was 2.3.

For the molecule `O=C(NCc1cccnc1)c1ccc2[nH]cc(C(=O)c3ccccc3)c2c1`, the logD worked out at 0.8.

Take `CN1CCN(C(=O)c2ccc3c(c2)c(C(=O)c2ccccc2)cn3C)CC1`: the logD worked out at 2.

Regarding `Cn1cc(C(=O)N2CCC(C(N)=O)CC2)c2ccccc21`, the logD worked out at 0.4.

Turning to `O=C(NCCc1c[nH]c2ccccc12)c1ccc2ccc(C(=O)c3ccccc3)c-2cc1`, the logD came to 4.3.

For the molecule `Cn1cc(C(=O)c2ccccc2)c2cc(C(=O)NCCc3c[nH]c4ccccc34)ccc21`, the logD was determined as 3.5.

Another series in a line: Stability of the compound at pH 7.4 assessed as half life measured after 24 hrs in presence of GSH by HPLC analysis. The format is physicochemical. The settings on record: solution with GSH.
Usually half-life stands for the time in which the quantity being followed falls by half. For the molecule `C=CC(=O)N1C[C@H](Nc2ncnc3[nH]ccc23)CC[C@@H]1C` [RITLECITINIB], the half-life is 32 h.

For `COC(=O)c1ccc2ccc(C(=O)N(C)C)c-2cc1`, the half-life was more than 1000 h.

These data come from ChEMBL document CHEMBL5120825, “The azulene scaffold from a medicinal chemist's perspective: Physicochemical and in vitro parameters relevant for drug discovery” (Eur J Med Chem, 2022).
